Experimental data: ChEMBL document CHEMBL1122688, “Antimycotic azoles. 7. Synthesis and antifungal properties of a series of novel triazol-3-ones” (1984)

Columns and labels:
Aspergillus fumigatus = assay: In vitro antifungal activity against Aspergillus fumigatus; format: functional
Procedure, shortened: (§1)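 Fungal growth-inhibition screen (Godefroi method) against dermatophytes, yeasts, moulds and other fungi. The value is the lowest concentration (µg/mL) giving total inhibition of growth, tested up to 100 µg/mL.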

Candida albicans = assay: In vitro antifungal activity against Candida albicans; format: functional; procedure, shortened: as §1
Candida tropicalis = assay: In vitro antifungal activity against Candida tropicalis; format: functional; procedure, shortened: as §1
Cryptococcus neoformans = assay: In vitro antifungal activity against Cryptococcus neoformans; format: functional; procedure, shortened: as §1
Microsporum canis = assay: In vitro antifungal activity against Microsporum canis; format: functional; procedure, shortened: as §1
[1] = In vitro antifungal activity against Mucor sp; format: functional; procedure, shortened: as §1
Phialophora verrucosa = assay: In vitro antifungal activity against Phialophora verrucosa; format: functional; procedure, shortened: as §1
Saprolegnia = assay: In vitro antifungal activity against Saprolegnia sp; format: functional; procedure, shortened: as §1
Sporothrix schenckii = assay: In vitro antifungal activity against Sporothrix schenck ii; format: functional; procedure, shortened: as §1
Trichophyton benhamiae = assay: In vitro antifungal activity against Trichophyton mentagrophytes; format: functional, Arthroderma benhamiae; procedure, shortened: as §1
Trichophyton rubrum = assay: In vitro antifungal activity against Trichophyton rubrum; format: functional; procedure, shortened: as §1
[2] = In vivo activity against microsporosis guinea pig, measured as the ratio of animals cured/animals infected (C/I) at dose 2.5 mg/kg; C/I = 0/2; format: functional
[3] = In vivo activity against microsporosis guinea pig, measured as the ratio of animals cured/animals infected (C/I) at dose 10 mg/kg; C/I = 2/2; format: functional
[4] = In vivo activity against vaginal candidoses in rats, measured as the ratio of animals cured/animals infected (C/I) at dose 2.5 mg/kg; C/I = 1/2; format: functional
[5] = In vivo activity against microsporosis guinea pig, measured as the ratio of animals cured/animals infected (C/I) at dose 10 mg/kg; C/I = 1/2; format: functional
[6] = In vivo activity against vaginal candidoses in rats, measured as the ratio of animals cured/animals infected (C/I) at dose 2.5 mg/kg; C/I = 0/2; format: functional
[7] = In vivo activity against microsporosis guinea pig, measured as the ratio of animals cured/animals infected (C/I) at dose 10 mg/kg; C/I = 0/2; format: functional
[8] = In vivo activity against vaginal candidoses in rats, measured as the ratio of animals cured/animals infected (C/I) at dose 2.5 mg/kg; C/I = 4/6; format: functional
[9] = In vivo activity against vaginal candidoses in rats, measured as the ratio of animals cured/animals infected (C/I) at dose 1.25 mg/kg; C/I = 0/2; format: functional
[10] = In vivo activity against microsporosis guinea pig, measured as the ratio of animals cured/animals infected (C/I) at dose 10 mg/kg; C/I = 5/6; format: functional
[11] = In vivo activity against microsporosis guinea pig, measured as the ratio of animals cured/animals infected (C/I) at dose 1.25 mg/kg; C/I = 0/6; format: functional
[12] = In vivo activity against microsporosis guinea pig, measured as the ratio of animals cured/animals infected (C/I) at dose 2.5 mg/kg; C/I = 1/6; format: functional
[13] = In vivo activity against vaginal candidoses in rats, measured as the ratio of animals cured/animals infected (C/I) at dose 2.5 mg/kg; C/I = 1/6; format: functional
[14] = In vivo activity against vaginal candidoses in rats, measured as the ratio of animals cured/animals infected (C/I) at dose 10 mg/kg; C/I = 4/4; format: functional

| SMILES | Inhibition (Aspergillus fumigatus) [µg/mL] | Inhibition (Candida albicans) [µg/mL] | Inhibition (Candida tropicalis) [µg/mL] | Inhibition (Cryptococcus neoformans) [µg/mL] | Inhibition (Microsporum canis) [µg/mL] | Inhibition [1] [µg/mL] | Inhibition (Phialophora verrucosa) [µg/mL] | Inhibition (Saprolegnia) [µg/mL] | Inhibition (Sporothrix schenckii) [µg/mL] | Inhibition (Trichophyton benhamiae) [µg/mL] | Inhibition (Trichophyton rubrum) [µg/mL] | C/I ratio [4] | C/I ratio [7] | further results |
| --- | --- | --- | --- | --- | --- | --- | --- | --- | --- | --- | --- | --- | --- | --- |
| O=c1n(-c2ccc(N3CCN(c4ccc(OC[C@@H]5COC(Cn6cncn6)(c6ccc(Cl)cc6Cl)O5)cc4)CC3)cc2)cnn1C1CCCC1 (some centres not stated) | >100 | >100 | >100 | >100 | >100 | >100 | >100 | >100 | >100 | 100 | >100 | 1 |  | C/I ratio [2]: 0; C/I ratio [3]: 2 |
| CC(C)CCn1ncn(-c2ccc(N3CCN(c4ccc(OC[C@@H]5COC(Cn6cncn6)(c6ccc(Cl)cc6Cl)O5)cc4)CC3)cc2)c1=O (some centres not stated) | >100 | 100 | >100 | >100 | >100 | >100 | >100 | >100 | >100 | 100 | >100 |  |  | C/I ratio [5]: 1; C/I ratio [6]: 0 |
| CC(C)Cn1ncn(-c2ccc(N3CCN(c4ccc(OC[C@@H]5COC(Cn6ccnc6)(c6ccc(Cl)cc6Cl)O5)cc4)CC3)cc2)c1=O (some centres not stated) | >100 | 100 | >100 | >100 | >100 | > 100 | >100 | >100 | >100 | 100 | >100 | 1 | 0 |  |
| Cc1nn(C(C)C)c(=O)n1-c1ccc(N2CCN(c3ccc(OC[C@@H]4COC(Cn5cncn5)(c5ccc(Cl)cc5Cl)O4)cc3)CC2)cc1 (some centres not stated) | >100 | >100 | 10 | >100 | >100 | >100 | >100 | >100 | >100 | 100 | >100 | 1 | 0 |  |
| CCC(C)n1ncn(-c2ccc(N3CCN(c4ccc(OC[C@@H]5COC(Cn6ccnc6)(c6ccc(Cl)cc6Cl)O5)cc4)CC3)cc2)c1=O (some centres not stated) | 100 | >100 | 1 | 10 | >100 | >100 | 100 | >100 | >100 | 1 | 1 |  |  | C/I ratio [5]: 1 |
| O=c1n(-c2ccc(N3CCN(c4ccc(OC[C@@H]5COC(Cn6cncn6)(c6ccc(Cl)cc6Cl)O5)cc4)CC3)cc2)cnn1CC1CC1 (some centres not stated) | >100 | 100 | >100 | >100 | >100 | >100 | 100 | >100 | >100 | 10 | 10 | 1 |  | C/I ratio [2]: 0; C/I ratio [3]: 1 |
| CCCCn1ncn(-c2ccc(N3CCN(c4ccc(OC[C@@H]5COC(Cn6ccnc6)(c6ccc(Cl)cc6Cl)O5)cc4)CC3)cc2)c1=O (some centres not stated) | >100 | 100 | 100 | >100 | >100 | >100 | >100 | >100 | >100 | 100 | 10 |  |  | C/I ratio [8]: 4; C/I ratio [9]: 0 |
| Cc1nn(C(C)C)c(=O)n1-c1ccc(N2CCN(c3ccc(OC[C@@H]4COC(Cn5ccnc5)(c5ccc(Cl)cc5Cl)O4)cc3)CC2)cc1 (some centres not stated) | >100 | 100 | 1 | >100 | >100 | >100 | >100 | >100 | >100 | 100 | >100 |  |  | C/I ratio [10]: 0.833; C/I ratio [11]: 0; C/I ratio [12]: 1; C/I ratio [13]: 1 |
| CCCn1ncn(-c2ccc(N3CCN(c4ccc(OC[C@@H]5COC(Cn6ccnc6)(c6ccc(Cl)cc6Cl)O5)cc4)CC3)cc2)c1=O (some centres not stated) | >100 | >100 | >100 | >100 | >100 | >100 | >100 | >100 | >100 | 100 | 100 |  |  | C/I ratio [6]: 0; C/I ratio [14]: 1 |
| Cc1nnc(O)n1-c1ccc(N2CCN(c3ccc(OC[C@@H]4COC(Cn5cncn5)(c5ccc(Cl)cc5Cl)O4)cc3)CC2)cc1 (some centres not stated) | >100 | >100 | 1 | 100 | >100 | >100 | 100 | >100 | >100 | 10 | 100 |  | 0 |  |
